# Results as given in paper PMC9624299 (ACS chemical biology, 2022).
# Assays:
# T98G cells = assay: Cell viability assay; format: cell-based, human; conditions: for cytotoxicity (in words) / IC50: T98G
# Outline: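 T98G cells were cultured in EMEM/10% FBS/1% pen-strep at 37 °C, 5% CO2, seeded and allowed to adhere. Where indicated, cells were pretreated 3 h with the MGMT inhibitor O6BG. Test compound was then added in DMSO (1% final). After 7 days, viability was read by Alamar Blue, with raptinal 20 μM as dead control; n ≥ 3, SEM.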
# U87 cells = assay: Cell viability assay; format: cell-based, human; conditions: 7 days; for cytotoxicity (in words): U87; for IC50: U87, no MGMT expression, MGMT(−)/MMR(+), Alamar Blue
# Outline: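 Cells were cultured in EMEM with 10% FBS and 1% pen-strep (37 °C, 5% CO2), seeded and allowed to adhere 3 h. Test compound was added in DMSO (1% final). After 7 days of incubation, viability was read by Alamar Blue, with raptinal 20 μM as dead control. IC50 taken from dose–response curves; n ≥ 3, SEM.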
# linearized pBR322 DNA = assay: DNA cross-linking/alkylation assay; format: biochemical; conditions: linearized pBR322 DNA 150 ng, 37 °C, Tris pH 8.5, 15 h, agarose gel
# Outline: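 pBR322 was linearised with EcoRI, purified and taken up in 10 mM Tris-Cl pH 8.5. DNA (150 ng) was incubated with test compound (DMSO, 5% v/v) at 37 °C for 15 h. Cisplatin and MMS served as positive controls. Samples were denatured 15 min at 4 °C in NaOH-containing sucrose/bromophenol blue buffer (no NaOH for non-denatured controls). Gels were run on 1% neutral agarose with ethidium bromide in TBE, 124 V, 1 h.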
# GBM = conditions: intracranial murine model of GBM; cited from earlier work
# GBM cell lines = assay: Cell viability assay; format: cell-based; conditions: 7 days
# Outline: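 Panel lines were seeded and allowed to adhere 3 h, then dosed with test compound in DMSO (1% final) and incubated at 37 °C, 5% CO2 for 7 days. Viability was read by Alamar Blue, with raptinal 20 μM as dead control. IC50 values are from n ≥ 3, SEM.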
# [1] = Hydrolytic stability studies; format: physicochemical; conditions: for hydrolytic stability, percentage of prodrug remaining after 2 h: HPLC
# Outline: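 Compound (100 μM) was incubated in PBS at 37 °C, pH 7.4 (also pH 7 and 8). Aliquots taken at set time points were analysed by HPLC. Peak areas were compared with t0 to give percent prodrug remaining, including at 2 h.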
# BBB permeability = format: in vivo, CD-1 IGS mice; conditions: mice, 25 mg/kg IV, 15 min
# Outline: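 CD-1 IGS mice received 25 mg/kg by lateral tail vein in 5% DMSO, 10% Tween-20 and 85% SBE-βCD (30% w/v in water), and were killed at 15 min. Blood was taken, then mice were saline-perfused. Serum was acidified with 8.5% H3PO4. Brains were acidified (0.3% H3PO4), frozen, homogenised and centrifuged. Levels were measured by LC–MS/MS and used for brain:serum ratio; ≥3 mice/cohort.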
# GL261 cells [2] = assay: Cell viability assay, GL261; format: cell-based; conditions: Mus musculus, GL261, 168 h
# Outline: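 Cells were grown in DMEM with 10% FBS and 1% pen-strep at 37 °C, 5% CO2, seeded and allowed to adhere. After 3 h, test compound was added in DMSO (1% final). Cells were incubated 7 days, and viability was assessed by Alamar Blue, with raptinal 20 μM as dead control.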
# HCT116 cells = assay: Cell viability assay, HCT116; format: cell-based
# Outline: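 HCT116 cells were grown in RPMI with 10% FBS and 1% pen-strep (37 °C, 5% CO2), seeded and allowed to adhere. Cells were tested with or without O6BG pretreatment. Test compound was added in DMSO (1% final) after 3 h. After 7 days, viability was read by Alamar Blue, with raptinal 20 μM as dead control.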
# RKO cells = assay: Cell viability assay, RKO colon cancer; format: cell-based
# D54 cells = assay: Quantitation of O6-guanine DNA adducts in cells; format: cell-based; conditions: D54, MGMT-negative; LC–MS/MS
# A172 cells = assay: Quantitation of O6-guanine DNA adducts in cells; format: cell-based; conditions: A172, MGMT-negative; LC–MS/MS
# GL261 MGMT+ cells = assay: Cell viability assay, GL261 MGMT+; format: cell-based, mouse
# [3] = same schedule (once-per-day over five days); cited from earlier work
# D341 Med cells = assay: Cell viability assay, D341 Med medulloblastoma; format: cell-based; conditions: Homo sapiens, 168 h
# Outline: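 D341 Med medulloblastoma cells were grown in EMEM with 20% FBS and 1% pen-strep (37 °C, 5% CO2). Cells were seeded and compound was added in DMSO (1% final) after 3 h. Incubation lasted 7 days, and viability was read by Alamar Blue, with raptinal 20 μM as dead control.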
# glioblastoma = conditions: GBM patients, TMZ added to RT; cited from earlier work
# U118MG cells = assay: Cell viability assay, U118MG; format: cell-based; conditions: MGMT-expressing
# GL261 cells [4] = assay: Quantitation of O6-guanine DNA adducts in cells; format: cell-based, mouse; conditions: 100, 300 or 500 μM, 8 h, LC–MS/MS
# Outline: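 GL261 cells were plated at 1 × 10^6 per well and exposed to test compound at 100, 300 or 500 μM (1% DMSO) for 8 h. Genomic DNA was extracted, then precipitated with sodium acetate and ethanol. DNA (10 μg) was hydrolysed to deoxynucleosides (37 °C, 6 h). O6-alkyl-dG was quantified by LC–MS/MS against a synthetic standard; n ≥ 3.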
# [5] = aqueous solution, PBS, pH 7.4, 37 °C; cited from earlier work
# [6] = system: Salmonella typhimurium TA100 strain; assay: Ames test, TA100; format: cell-based; conditions: 30 μM, 5 days, no S9 activation, wells per 96
# Outline: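 TA100 S. typhimurium was grown overnight, then dispensed into 96-well plates (microplate Ames format) with test compound, growth medium and colorimetric indicator, without S9 activation. Plates were incubated 5 days, and the number of wells per plate showing revertant growth was scored by colour change.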
# [7] = Assessment of hematological toxicity; format: in vivo, CD-1 IGS mice; conditions: mice, single 125 mg/kg IV dose, 7 days
# [8] = system: Escherichia coli WP2 uvrA pKM101 strain; assay: Ames test, WP2 uvrA pKM101; format: cell-based; conditions: 30 μM
# Outline: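 E. coli WP2 uvrA pKM101 tester strain was run in the 96-well microplate version of the Ames test following the kit maker's instructions. Test compound was added at the indicated concentrations.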
# [9] = cited from earlier work
# [10] = high MGMT expression, MGMT(+)/MMR(+), 7 days, Alamar Blue
smiles,measurement,setting,value
CC(C)(C)Cn1nnc2c(C(N)=O)ncn2c1=O [Compound 6],cytotoxicity (in words),T98G cells; 7 days,inactive
same,cytotoxicity (in words),U87 cells,inactive
CC#CCn1nnc2c(C(N)=O)ncn2c1=O [Compound 19],DNA alkylation (in words),linearized pBR322 DNA,Trace DNA alkylation
same,DNA interstrand cross-linking (in words),linearized pBR322 DNA,definitively absent
same,IC50,T98G cells; [10],110 µM
same,IC50,U87 cells,37 µM
N.N.[Cl][Pt][Cl] [cisplatin],DNA interstrand cross-linking (in words),linearized pBR322 DNA,prevent the full denaturation of double-stranded DNA
NC(=O)c1ncn2c(=O)[nH]nnc12 [Compound 1],cytotoxicity (in words),T98G cells; 7 days,unable to induce cell death
same,cytotoxicity (in words),U87 cells,unable to induce cell death
"NC(=O)c1ncn2c(=O)n(CCCl)nnc12 [MTZ, mitozolomide]",cytotoxicity (in words),T98G cells; 7 days,robust cytotoxicity
same,cytotoxicity (in words),U87 cells,robust cytotoxicity
CC(C)(C)n1nnc2c(C(N)=O)ncn2c1=O [Compound 5],cytotoxicity (in words),T98G cells; 7 days,inactive
same,cytotoxicity (in words),U87 cells,inactive
C#CCn1nnc2c(C(N)=O)ncn2c1=O [Compound 10],efficacy in an intracranial efficacy model (in words),GBM,limited efficacy
same,IC50,GBM cell lines; all cell lines of the expanded GBM panel,< 100 µM
same,half-life,"[1]; PBS pH 7.4, 37 °C",~ 30 min
same,"hydrolytic stability, percentage of prodrug remaining after 2 h","[1]; PBS pH 7.4, 37 °C",8%
same,IC50,T98G cells; [10],77 µM
same,IC50,U87 cells,29 µM
same,brain:serum ratio,BBB permeability,0.06 ± 0.01 ng/g:ng/mL
"Cn1nnc2c(C(N)=O)ncn2c1=O [TMZ, temozolomide]",IC50,GL261 cells [2],120 µM
same,effect of MGMT inhibitor pretreatment on cytotoxicity,HCT116 cells; HCT116 pretreated with O6BG,negligible potentiation
same,IC50,"HCT116 cells; Homo sapiens, HCT-116, 168 h",> 800 µM
same,IC50,RKO cells; Homo sapiens,> 1000 µM
same,effect of MGMT inhibitor pretreatment on cell death,"RKO cells; MGMT-expressing, MGMT inhibitor",cell death potentiation
same,O6-dG alkylation adducts,D54 cells,dose-dependent increase in methyl adducts
same,O6-dG alkylation adducts,A172 cells,dose-dependent increase in methyl adducts
same,effect of MGMT inhibitor pretreatment on cell death,GL261 MGMT+ cells; GL261 MGMT+ pre-treated with lomeguatrib,potentiation of cell death
same,IC50,"GL261 MGMT+ cells; Mus musculus, GL261, 168 h",> 1000 µM
same,reported MTD,[3],~ 66 mg/kg
same,difference in IC50 values between MGMT-negative and positive cell lines,GBM cell lines; expanded GBM panel,> 6 fold
same,DNA alkylation (in words),linearized pBR322 DNA,cause DNA streaking
same,IC50,D341 Med cells,460 µM
same,"hydrolytic stability, percentage of prodrug remaining after 2 h","[1]; PBS pH 7.4, 37 °C",40%
same,half-life at 100 μM,"[1]; PBS, pH 7.4",~1.5 h
same,overall patient survival,glioblastoma,15 months
same,survival benefit vs RT alone,glioblastoma,≤ 8 month
same,effect of MGMT inhibitor pretreatment on cell death,U118MG cells,cell death potentiation
same,IC50,"T98G cells; Homo sapiens, 168 h",> 550 µM
same,loss of activity in T98G relative to U87,T98G cells; IC50 T98G vs U87,> 10 fold
same,effect of MGMT inhibitor pretreatment on cell death,T98G cells; T98G pretreated (3 h) with O6BG vs non-pretreated,dramatic potentiation of cell death
same,"O6-alkyl-2′-deoxyguanosine adducts (O6-Me-dG for TMZ, O6-Prop-dG for CPZ)",GL261 cells [4],dose-dependent increase
same,half-life in vitro,[5],1.5 to 2 h
same,revertant (mutated) colonies,[6],35/96
same,"white blood cell, lymphocyte and neutrophil counts (in words)",[7],"depletions in white blood cells, lymphocytes, and neutrophils"
same,mutagenicity (in words),[8],highly mutagenic
same,revertant colonies,[8]; wells per 96,95/96
same,half-life in vivo (t1/2),"[9]; human patients, human pharmacokinetics",1.5 to 2 h
same,cerebral spinal fluid concentration as percentage of plasma concentration,"[9]; humans, average",about 20%
CC(C)n1nnc2c(C(N)=O)ncn2c1=O [Compound 4],cytotoxicity (in words),T98G cells; 7 days,inactive
same,cytotoxicity (in words),U87 cells,inactive
CCn1nnc2c(C(N)=O)ncn2c1=O [Compound 2],cytotoxicity (in words),T98G cells; 7 days,much less active than TMZ
same,IC50,U87 cells,470 µM
same,cytotoxicity (in words),U87 cells,much less active than TMZ
"COS(C)(=O)=O [MMS, methylmethanesulfonate]",DNA alkylation (in words),linearized pBR322 DNA,cause DNA streaking
C=CC=O [acrolein],DNA alkylation (in words),linearized pBR322 DNA,no evidence of alkylation
same,DNA interstrand cross-linking (in words),linearized pBR322 DNA,interstrand cross-linking
